According to ChEMBL document CHEMBL3108700, “Designing anti-inflammatory drugs from parasitic worms: a synthetic small molecule analogue of the Acanthocheilonema viteae product ES-62 prevents development of collagen-induced arthritis” (J Med Chem, 2013):
Activity calls are given as the source filed them.

How the values were obtained:
[1] = target: T1, Toll-like receptor 4 (Mus musculus) (UniProt Q9QUK6); assay: Inhibition of TLR4-mediated NFkappaB p65 activation in LPS-stimulated BALB/c mouse BMDM at 5 ug/ml preincubated for 18 hrs followed by LPS challenge measured after 1 hr by TransAM ELISA
T1 sequence (whole entry): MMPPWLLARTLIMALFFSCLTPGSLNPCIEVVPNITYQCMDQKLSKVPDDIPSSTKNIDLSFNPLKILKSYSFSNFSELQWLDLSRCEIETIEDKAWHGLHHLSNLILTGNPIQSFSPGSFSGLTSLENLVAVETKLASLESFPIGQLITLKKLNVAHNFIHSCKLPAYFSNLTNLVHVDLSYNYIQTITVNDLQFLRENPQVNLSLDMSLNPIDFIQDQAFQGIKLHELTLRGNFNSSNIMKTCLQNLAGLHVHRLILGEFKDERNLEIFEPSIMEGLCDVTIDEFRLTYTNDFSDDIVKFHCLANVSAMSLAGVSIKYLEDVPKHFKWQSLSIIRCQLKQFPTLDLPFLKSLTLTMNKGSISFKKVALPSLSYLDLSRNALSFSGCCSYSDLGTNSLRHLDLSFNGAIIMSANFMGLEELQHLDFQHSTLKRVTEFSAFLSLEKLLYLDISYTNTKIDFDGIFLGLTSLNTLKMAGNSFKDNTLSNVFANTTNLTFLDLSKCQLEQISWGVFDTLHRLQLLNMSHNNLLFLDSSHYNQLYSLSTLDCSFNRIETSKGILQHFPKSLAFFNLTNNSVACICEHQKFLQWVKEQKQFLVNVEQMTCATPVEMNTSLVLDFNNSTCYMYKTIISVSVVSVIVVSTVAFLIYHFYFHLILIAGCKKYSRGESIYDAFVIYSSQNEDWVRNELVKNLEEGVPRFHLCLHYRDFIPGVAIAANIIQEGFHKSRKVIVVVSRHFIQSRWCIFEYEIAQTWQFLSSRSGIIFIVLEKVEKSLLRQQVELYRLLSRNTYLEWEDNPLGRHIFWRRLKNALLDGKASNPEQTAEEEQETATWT
Summary of the method: (§1)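 Bone marrow macrophages (4 × 10^6/well) had their medium changed after 24 h, were pretreated with compounds at 5 μg/mL for 18 h, then stimulated for 1 h with 100 ng/mL LPS, 10 ng/mL BLP or 1 μM CpG. Activated NFκB p65 in nuclear extracts was measured by TransAM ELISA in duplicate.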

TLR2/TLR6 (Mus musculus) [2] = target: T2, TLR2/TLR6 (Mus musculus) (UniProt Q9QUN7+Q9EPW9); assay: Inhibition of TLR2/6-mediated NFkappaB p65 activation in BLP-stimulated BALB/c mouse BMDM at 5 ug/ml preincubated for 18 hrs followed by BLP challenge measured after 1 hr by TransAM ELISA; type: protein-complex assay; summary of the method: as §1
[3] = target: T1, Toll-like receptor 4 (Mus musculus); assay: Inhibition of TLR4 in BALB/c mouse BMDM assessed as downregulation of LPS-stimulated IL-12p40 level at 5 ug/ml preincubated for 18 hrs followed by LPS challenge measured after 24 hrs by ELISA relative to control
Summary of the method: (§2)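 BALB/c male bone marrow macrophages were differentiated 7 days with L929 supernatant (≥99% CD11b+/F4/80+). Cells were plated at 2 × 10^5/well in triplicate, rested overnight, and given compounds at 5 μg/mL for 18 h. They were then stimulated with 100 ng/mL S. minnesota LPS, 10 ng/mL Pam3CSK4 (BLP) or 0.01 μM CpG for 24 h. Supernatant IL-12p40 and IL-6 were measured by ELISA (sensitivity 16 pg/mL).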

[4] = target: T3, Toll-like receptor 9 (Mus musculus) (UniProt Q9EQU3); assay: Inhibition of TLR9 in BALB/c mouse BMDM assessed as downregulation of CpG-stimulated IL-12p40 level at 5 ug/ml preincubated for 18 hrs followed by CpG challenge measured after 24 hrs by ELISA relative to control; summary of the method: as §2
T3 sequence (whole entry): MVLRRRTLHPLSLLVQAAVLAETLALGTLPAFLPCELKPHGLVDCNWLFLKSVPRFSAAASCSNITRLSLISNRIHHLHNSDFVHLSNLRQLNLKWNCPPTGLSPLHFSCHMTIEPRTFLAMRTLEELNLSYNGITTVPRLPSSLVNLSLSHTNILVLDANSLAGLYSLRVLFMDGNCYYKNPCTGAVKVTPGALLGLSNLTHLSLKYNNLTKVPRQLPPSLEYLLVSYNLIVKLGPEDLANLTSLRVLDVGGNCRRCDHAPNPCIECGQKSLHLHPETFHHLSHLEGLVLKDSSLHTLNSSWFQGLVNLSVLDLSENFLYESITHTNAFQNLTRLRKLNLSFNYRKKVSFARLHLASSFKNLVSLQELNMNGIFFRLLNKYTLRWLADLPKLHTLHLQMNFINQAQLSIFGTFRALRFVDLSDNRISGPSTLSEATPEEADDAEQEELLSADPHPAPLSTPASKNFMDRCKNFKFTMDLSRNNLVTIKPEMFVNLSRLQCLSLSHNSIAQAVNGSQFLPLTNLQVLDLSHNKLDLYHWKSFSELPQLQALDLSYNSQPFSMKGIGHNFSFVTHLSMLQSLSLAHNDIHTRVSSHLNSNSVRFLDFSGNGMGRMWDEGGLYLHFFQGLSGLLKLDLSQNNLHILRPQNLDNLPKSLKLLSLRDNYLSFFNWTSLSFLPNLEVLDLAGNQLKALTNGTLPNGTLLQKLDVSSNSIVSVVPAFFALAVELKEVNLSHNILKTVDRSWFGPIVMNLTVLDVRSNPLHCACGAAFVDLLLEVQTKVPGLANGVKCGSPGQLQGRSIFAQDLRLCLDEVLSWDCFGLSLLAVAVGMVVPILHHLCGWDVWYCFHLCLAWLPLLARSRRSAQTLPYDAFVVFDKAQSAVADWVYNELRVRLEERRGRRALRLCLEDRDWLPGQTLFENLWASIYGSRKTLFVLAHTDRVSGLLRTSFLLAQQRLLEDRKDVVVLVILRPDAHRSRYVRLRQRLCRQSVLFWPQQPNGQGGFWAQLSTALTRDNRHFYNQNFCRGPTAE

TLR2/TLR6 (Mus musculus) [5] = target: T2, TLR2/TLR6 (Mus musculus); assay: Inhibition of TLR2/6 in BALB/c mouse BMDM assessed as downregulation of BLP-stimulated IL-6 level at 5 ug/ml preincubated for 18 hrs followed by BLP challenge measured after 24 hrs by ELISA relative to control; type: protein-complex assay; summary of the method: as §2
[6] = target: T3, Toll-like receptor 9 (Mus musculus); assay: Inhibition of TLR9 in BALB/c mouse BMDM assessed as downregulation of CpG-stimulated IL-6 level at 5 ug/ml preincubated for 18 hrs followed by CpG challenge measured after 24 hrs by ELISA relative to control; summary of the method: as §2
[7] = target: T3, Toll-like receptor 9 (Mus musculus); assay: Inhibition of TLR9-mediated NFkappaB p65 activation in CpG-stimulated BALB/c mouse BMDM at 5 ug/ml preincubated for 18 hrs followed by CpG challenge measured after 1 hr by TransAM ELISA; summary of the method: as §1
TLR2/TLR6 (Mus musculus) [8] = target: T2, TLR2/TLR6 (Mus musculus); assay: Inhibition of TLR2/6 in BALB/c mouse BMDM assessed as downregulation of BLP-stimulated IL-12p40 level at 5 ug/ml preincubated for 18 hrs followed by BLP challenge measured after 24 hrs by ELISA relative to control; type: protein-complex assay; summary of the method: as §2
[9] = target: T1, Toll-like receptor 4 (Mus musculus); assay: Inhibition of TLR4 in BALB/c mouse BMDM assessed as downregulation of LPS-stimulated IL-6 level at 5 ug/ml preincubated for 18 hrs followed by LPS challenge measured after 24 hrs by ELISA relative to control; summary of the method: as §2

| Structure (SMILES) | inhibition [1] | inhibition (TLR2/TLR6 (Mus musculus) [2]) | inhibition [3] | inhibition [4] | inhibition (TLR2/TLR6 (Mus musculus) [5]) | inhibition [6] | inhibition [7] | inhibition (TLR2/TLR6 (Mus musculus) [8]) | inhibition [9] |
| --- | --- | --- | --- | --- | --- | --- | --- | --- | --- |
| CCCNCCS(=O)(=O)c1ccccc1 |  |  | inactive | inactive | Active | inactive |  | Active | inactive |
| O=[N+]([O-])c1ccc(CS(=O)(=O)NCCN2CCCC2)cc1 |  |  | inactive | inactive | inactive | inactive |  | inactive | inactive |
| O=S(=O)(Cc1ccc(Br)cc1)NCCN1CCCC1 |  |  | inactive | inactive | inactive | inactive |  | inactive | inactive |
| O=C(Cc1ccccc1)NCCN1CCCC1 |  |  | Active | Active | Active | Active |  | inactive | Active |
| O=C(Cc1ccccc1)NCCN1CCOCC1 |  |  | Active | Active | inactive | Active |  | inactive | inactive |
| O=S(=O)(Cc1ccc(Br)cc1)NCCN1CCOCC1 |  |  | inactive | inactive | inactive | inactive |  | inactive | inactive |
| O=S(=O)(CCNCCCO)c1ccccc1 |  |  | inactive | inactive | inactive | inactive |  | Active | inactive |
| COc1ccc2c(CS(=O)(=O)NCCN3CCCC3)cc(=O)oc2c1 |  |  | Active | inactive | inactive | inactive |  | Active | inactive |

Results, then the compound that gave them:

| inhibition [1] | inhibition (TLR2/TLR6 (Mus musculus) [2]) | inhibition [3] | inhibition [4] | inhibition (TLR2/TLR6 (Mus musculus) [5]) | inhibition [6] | inhibition [7] | inhibition (TLR2/TLR6 (Mus musculus) [8]) | inhibition [9] | Structure (SMILES) |
| --- | --- | --- | --- | --- | --- | --- | --- | --- | --- |
| inactive | inactive | inactive | Active | Active | Active | inactive | Active | Active | CN(C)CCS(=O)(=O)NCc1ccc([N+](=O)[O-])cc1 |
|  |  | inactive | inactive | inactive | inactive |  | inactive | inactive | CN(C)CCNS(=O)(=O)Cc1ccccc1 |
|  |  | Active | inactive | inactive | inactive |  | Active | inactive | COc1ccc2c(CS(=O)(=O)NCCN(C)C)cc(=O)oc2c1 |
|  |  | inactive | inactive | Active | inactive |  | inactive | Active | C[N+](C)(C)CCCS(=O)(=O)Cc1ccc(Br)cc1 |
|  |  | inactive | inactive | inactive | inactive |  | inactive | inactive | CN(C)CCS(=O)(=O)Cc1cccc(F)c1 |
